PMC6364161 (Journal of Veterinary Research, 2018)

How the values were obtained:
HK-2 cells = details: MTT assay, 480 μM; cited from earlier work
BALB/3T3 cells [1] = test: MTT reduction assay, BALB/3T3 cells; type: cell-based, Mouse; details: for cell viability at low doses / cell viability: MTT; for cell viability at low doses: BALB/3T3, 100 and 200 μM; for cell viability: BALB/3T3, 100 to 1,400 μM, 24 h, compared to control
In short: (§1)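 Cells were plated at 2 × 10^5 cells/mL and cultured 24 h: BALB/3T3 in DMEM with 10% heat-inactivated calf serum, HepG2 in EMEM with 10% heat-inactivated FBS. Medium was then replaced with test compound at 100–1,400 μM, diluted from a 10 mM PBS stock, for 24 h. MTT reduction was read spectrophotometrically as viability relative to untreated control (100%), and IC50 was taken from the dose-response curve. Six independent experiments, triplicate wells.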

HepG2 cells [2] = test: MTT reduction assay, HepG2 cells; type: cell-based, human; details: for IC50: MTT assay, HepG2, 24 h incubation; for cell viability at low doses / cell viability: MTT; for cell viability at low doses: HepG2, 100 and 200 μM; for cell viability: HepG2, 100 to 1,400 μM, 24 h, compared to control
In short: as §1

BALB/3T3 cells [3] = test: LDH release assay, BALB/3T3 cells; type: cell-based, Mouse; details: for IC50: LDH leakage assay, BALB/3T3, 24 h incubation; for LDH leakage (membrane integrity): LDH release, BALB/3T3, 100 to 1,400 μM, 24 h
In short: (§2)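 Test compounds (10 mM stock in PBS) were diluted in complete medium: DMEM plus 10% heat-inactivated calf serum for BALB/3T3 cells, EMEM plus 10% heat-inactivated FBS for HepG2 cells. Cells were seeded at 2 × 10^5 cells/mL, grown 24 h, then exposed to 100–1,400 μM for 24 h at 37 °C, 5% CO2. Released LDH was taken as a percentage of total LDH absorbance, and IC50 was read from the dose-response curve. Six independent experiments, three wells each.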

HepG2 cells [4] = test: LDH release assay, HepG2 cells; type: cell-based, human; details: for IC50: LDH leakage assay, HepG2, 24 h incubation; for LDH leakage (membrane integrity): LDH release, HepG2, 100 to 1,400 μM, 24 h
In short: as §2

BALB/3T3 cells [5] = test: Neutral red uptake assay, BALB/3T3 cells; type: cell-based, Mouse; details: NRU; for cell viability at low doses: BALB/3T3, 100, 200, and 400 μM; for cell viability: BALB/3T3, 100 to 1,400 μM, 24 h
In short: (§3)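 Neutral red uptake, a measure of lysosomal activity. BALB/3T3 cells were grown in DMEM with 10% heat-inactivated calf serum and HepG2 cells in EMEM with 10% heat-inactivated FBS, both seeded at 2 × 10^5 cells/mL for 24 h. Cells were then exposed for 24 h to test compound at 100–1,400 μM, diluted in medium from a 10 mM PBS stock. Viability was measured spectrophotometrically against control cells, and IC50 was read from the dose-response curve. Six independent experiments, three wells per treatment.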

HepG2 cells [6] = test: Neutral red uptake assay, HepG2 cells; type: cell-based, human; details: for cell viability at low doses / cell viability: NRU; for cell viability at low doses: HepG2, 100, 200, and 400 μM; for cell viability: HepG2, 100 to 1,400 μM, 24 h
In short: as §3

Question: With `CC(=O)[O-].CC(=O)[O-].[Ni+2]` [Ni (II) acetate] as the compound, how does the cell viability (HK-2 cells) read?
Answer: less than 50%

Question: Which IC50 (BALB/3T3 cells [1]; MTT assay, BALB/3T3, 24 h incubation) does the source give for `[Cl][Ni][Cl]` [Nickel chloride, NiCl2] here?
Answer: 700 µM

Question: What about the “cell viability at low doses” value (BALB/3T3 cells [1]) of the same compound?
Answer: increased

Question: And the cell viability (BALB/3T3 cells [1])?
Answer: significantly decreased in a concentration-dependent manner

Question: What about the IC50 (HepG2 cells [2]) of the same compound?
Answer: 400 µM

Question: What about the “cell viability at low doses” value (HepG2 cells [2]) of the same compound?
Answer: increased

Question: What about the cell viability (HepG2 cells [2]) of the same compound?
Answer: significantly decreased in a concentration-dependent manner

Question: What about the IC50 (BALB/3T3 cells [3]) of the same compound?
Answer: 300 µM

Question: What about the “LDH leakage (membrane integrity)” value (BALB/3T3 cells [3]) of the same compound?
Answer: increasingly significant LDH leakage

Question: What about the IC50 (HepG2 cells [4]) of the same compound?
Answer: 800 µM

Question: What about the “LDH leakage (membrane integrity)” value (HepG2 cells [4]) of the same compound?
Answer: increasingly significant LDH leakage

Question: What about the “cell viability at low doses” value (BALB/3T3 cells [5]) of the same compound?
Answer: increased

Question: What about the cell viability (BALB/3T3 cells [5]) of the same compound?
Answer: significantly decreased in a concentration-dependent manner

Question: What about the “cell viability at low doses” value (HepG2 cells [6]) of the same compound?
Answer: increased

Question: And the cell viability (HepG2 cells [6])?
Answer: significantly decreased in a concentration-dependent manner

Question: Which IC50 (HepG2 cells [2]) does the source give for `[Cl-].[Cl-].[Cl-].[Fe+3]` [Iron chloride, FeCl3 × 6H2O] here?
Answer: 1300 µM

Question: What about the IC50 (BALB/3T3 cells [3]) of the same compound?
Answer: 550 µM

Question: And the IC50 (HepG2 cells [4])?
Answer: 900 µM

Question: And the IC50 (HepG2 cells [6]; NRU assay, HepG2, 24 h incubation)?
Answer: 1200 µM

Question: Which “cell viability at low doses” value (BALB/3T3 cells [1]) does the source give for `O.O.O.O.O.O.[Cl-].[Cl-].[Cl-].[Fe+3]` [Iron chloride, FeCl3 × 6H2O] here?
Answer: increased

Question: What about the cell viability (BALB/3T3 cells [1]) of the same compound?
Answer: significantly decreased in a concentration-dependent manner

Question: What about the “cell viability at low doses” value (HepG2 cells [2]) of the same compound?
Answer: increased

Question: And the cell viability (HepG2 cells [2])?
Answer: significantly decreased in a concentration-dependent manner

Question: What about the “LDH leakage (membrane integrity)” value (BALB/3T3 cells [3]) of the same compound?
Answer: increasingly significant LDH leakage

Question: What about the “LDH leakage (membrane integrity)” value (HepG2 cells [4]) of the same compound?
Answer: increasingly significant LDH leakage

Question: And the “cell viability at low doses” value (BALB/3T3 cells [5])?
Answer: increased

Question: What about the cell viability (BALB/3T3 cells [5]) of the same compound?
Answer: significantly decreased in a concentration-dependent manner

Question: And the “cell viability at low doses” value (HepG2 cells [6])?
Answer: increased

Question: And the cell viability (HepG2 cells [6])?
Answer: significantly decreased in a concentration-dependent manner
